For orientation: IC50 means the concentration at which inhibition is half-maximal.

This note sets out measurements from ChEMBL document CHEMBL5584302, “Exploration of Hydrazide-Based HDAC8 PROTACs for the Treatment of Hematological Malignancies and Solid Tumors” (J Med Chem, 2024).

Active and inactive are the calls of the source. The calls are words filed in the database; no cut-off is given here.

Experiment [1] deals with THP-1. The experiment is described as follows: cells. As to conditions: Homo sapiens, THP-1, 72 h.
Experiment [2] concerns Jurkat. In words: Upregulation of Ac-SMC3 level in human Jurkat cells at 1 uM measured after 6 hrs by Western blot analysis. It counts as functional, cell-based. The method in brief: (§1)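 Jurkat cells exposed to the indicated compound concentrations for 6 h. Ac-SMC3 and Ac-HH3 were detected by Western blot with GAPDH as loading control. Bands were quantified by densitometry and normalized to the DMSO-treated group. Data are mean ± SEM of two independent experiments, compared with DMSO by one-way ANOVA.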
In general terms: In western blotting, separated proteins are transferred to a membrane and probed.

In experiment [3] the test system is Jurkat. In words: Upregulation of Ac-tubulin level in human Jurkat cells at 1 uM measured after 6 hrs by Western blot analysis. It is filed as functional, cell-based. The method, boiled down:
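Jurkat cells were treated for 6 h at the indicated concentrations. Acetylated tubulin was probed by Western blot, with GAPDH as loading control.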

Experiment [4] has as its system Jurkat. In words: Upregulation of Ac-HH3 level in human Jurkat cells at 1 uM measured after 6 hrs by Western blot analysis. It counts as functional, cell-based. The method in brief: as §1
Experiment [5] has as its system Jurkat. In words: Upregulation of Ac-HH3 level in human Jurkat cells at 0.004 to 0.33 uM incubated for 6 hrs by Western blot analysis. It counts as functional, cell-based. As to conditions: dose 0.004-0.33 µM. The method in brief:
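Jurkat cells were exposed to the compound for 6 h. Ac-SMC3, Ac-HH3, Ac-tubulin and HDAC8 were probed by Western blot with GAPDH as loading control. Ac-HH3 bands were quantified by densitometry and normalized to the DMSO-treated group. Values are mean ± SEM of two independent experiments, compared with DMSO by one-way ANOVA.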

The test system of experiment [6] is Jurkat. In words: Upregulation of AcHH4 level on human Jurkat cells at 1 to 10 uM measured after 48 hrs by Western blot analysis. It counts as functional, cell-based. The note with it: dose 1-10 µM.
For experiment [7], the system named is Jurkat. In words: Upregulation of AcHH3 level on human Jurkat cells at 1 to 10 uM measured after 48 hrs by Western blot analysis. The note with it: dose 1-10 µM. It is filed as functional, cell-based.
In experiment [8] the test system is Jurkat. The experiment is described as follows: Induction of apoptosis in human Jurkat cells assessed as increase in caspase 3/7 activity at 5 uM incubated for 48 hrs. It is filed as functional, cell-based.
The test system of experiment [9] is HCT-116. The experiment is described as follows: Induction of apoptosis in human HCT-116 cells assessed as increase in caspase 3/7 activity at 5 uM incubated for 48 hrs. It counts as functional, cell-based.
The subject of experiment [10] is Jurkat. In words: Antiproliferative activity against human Jurkat cells assessed as inhibition of cell growth measured after 72 hrs in presence of N-(4-(2-Hexylhydrazine-1-carbonyl)benzyl)acetamide by MTS assay. It is filed as functional, cell-based. For orientation: Tetrazolium dyes change colour on reduction, which living cells bring about.
In experiment [11] the test system is THP-1. The experiment is described as follows: Antiproliferative activity against human THP-1 cells assessed as inhibition of cell growth measured after 72 hrs in presence of N-(4-(2-Hexylhydrazine-1-carbonyl)benzyl)acetamide by MTS assay. It counts as functional, cell-based. As to conditions: THP-1, 72 h.
Experiment [12] deals with HCT-116. In words: Antiproliferative activity against human HCT-116 cells assessed as inhibition of cell growth measured after 72 hrs in presence of N-(4-(2-Hexylhydrazine-1-carbonyl)benzyl)acetamide by MTS assay. It counts as functional, cell-based. The note with it: HCT-116, 72 h.
Experiment [13] deals with A549. The experiment is described as follows: Antiproliferative activity against human A549 cells assessed as inhibition of cell growth measured after 72 hrs in presence of N-(4-(2-Hexylhydrazine-1-carbonyl)benzyl)acetamide by MTS assay. It is filed as functional, cell-based. The note with it: A549, 72 h.
For experiment [14], the system named is Jurkat. In words: Induction of apoptosis in human Jurkat cells assessed as increase in caspase 3/7 activity at 5 uM incubated for 48 hrs in presence of N-(4-(2-Hexylhydrazine-1-carbonyl)benzyl)acetamide. It counts as functional, cell-based.
For experiment [15], the system named is HCT-116. In words: Induction of apoptosis in human HCT-116 cells assessed as increase in caspase 3/7 activity at 5 uM incubated for 48 hrs in presence of N-(4-(2-Hexylhydrazine-1-carbonyl)benzyl)acetamide. It is filed as functional, cell-based.
The subject of experiment [16] is HCT-116. The experiment is described as follows: Induction of apoptosis in human HCT-116 cells assessed as viable cells at 10 uM measured after 48 hrs in presence of N-(4-(2-Hexylhydrazine-1-carbonyl)benzyl)acetamide by AnnexinV/FITC and PI staining based flow cytometry analysis (reference value: 91.3%). It is filed as functional. As to conditions: read-out: Activity.

Experiment [17] concerns HCT-116. The experiment is described as follows: Induction of apoptosis in human HCT-116 cells assessed as early apoptotic cells at 10 uM measured after 48 hrs in presence of N-(4-(2-Hexylhydrazine-1-carbonyl)benzyl)acetamide by AnnexinV/FITC and PI staining based flow cytometry analysis (reference value: 5.39%). It is filed as functional. Background: In flow cytometry, cells or beads pass a laser one at a time.

The subject of experiment [18] is HCT-116. In words: Induction of apoptosis in human HCT-116 cells assessed as late apoptotic cells at 10 uM measured after 48 hrs in presence of N-(4-(2-Hexylhydrazine-1-carbonyl)benzyl)acetamide by AnnexinV/FITC and PI staining based flow cytometry analysis (reference value: 1.96%). It counts as functional.
In experiment [19] the test system is HCT-116. The experiment is described as follows: Induction of apoptosis in human HCT-116 cells assessed as necrotic cells at 10 uM measured after 48 hrs in presence of N-(4-(2-Hexylhydrazine-1-carbonyl)benzyl)acetamide by AnnexinV/FITC and PI staining based flow cytometry analysis (reference value: […]). It counts as functional.
Experiment [20] relates to Jurkat. In words: Upregulation of Ac-SMC3 level in human Jurkat cells at high concentration incubated for 6 hrs by Western blot analysis. It is filed as functional, cell-based. The method in brief: as §1
Experiment [21] concerns Jurkat. The experiment is described as follows: Upregulation of Ac-HH3 level in human Jurkat cells at high concentration incubated for 6 hrs by Western blot analysis. It counts as functional, cell-based. The method in brief:
as §1

Experiment [22] concerns the target Protein cereblon/Histone deacetylase 8 (Homo sapiens) (UniProt Q9BY41+Q96SW2). The experiment is described as follows: PROTAC activity at CRBN/HDAC8 in human Jurkat cells assessed as induction of HDAC8 degradation at 10 uM measured after 48 hrs by Western blot analysis. It is filed as cell-based.
For experiment [23], the system named is Jurkat. The experiment is described as follows: Effect on AcHH3 level on human Jurkat cells at 10 uM measured after 48 hrs by Western blot analysis. It counts as functional, cell-based.
For experiment [24], the system named is Jurkat. In words: Effect on AcHH4 level on human Jurkat cells at 10 uM measured after 48 hrs by Western blot analysis. It is filed as functional, cell-based.
Experiment [25] has as its system Jurkat. The experiment is described as follows: Induction of apoptosis in human Jurkat cells assessed as increase in caspase 3/7 activity at 5 uM incubated for 48 hrs in presence of tert-butyl 2-(4-(4-((2,6-dioxopiperidin-3-yl)amino)phenyl)piperidin-1-yl)acetate. It is filed as functional, cell-based.
In experiment [26] the test system is HCT-116. The experiment is described as follows: Induction of apoptosis in human HCT-116 cells assessed as increase in caspase 3/7 activity at 5 uM incubated for 48 hrs in presence of tert-butyl 2-(4-(4-((2,6-dioxopiperidin-3-yl)amino)phenyl)piperidin-1-yl)acetate. It counts as functional, cell-based.
Experiment [27] concerns HCT-116. The experiment is described as follows: Induction of apoptosis in human HCT-116 cells assessed as viable cells at 10 uM measured after 48 hrs in presence of tert-butyl 2-(4-(4-((2,6-dioxopiperidin-3-yl)amino)phenyl)piperidin-1-yl)acetate by AnnexinV/FITC and PI staining based flow cytometry analysis (reference value: 91.3%). As to conditions: read-out: Activity. It counts as functional.

Experiment [28] has as its system HCT-116. The experiment is described as follows: Induction of apoptosis in human HCT-116 cells assessed as early apoptotic cells at 10 uM measured after 48 hrs in presence of tert-butyl 2-(4-(4-((2,6-dioxopiperidin-3-yl)amino)phenyl)piperidin-1-yl)acetate by AnnexinV/FITC and PI staining based flow cytometry analysis (reference value: 5.39%). It is filed as functional.

The test system of experiment [29] is HCT-116. In words: Induction of apoptosis in human HCT-116 cells assessed as late apoptotic cells at 10 uM measured after 48 hrs in presence of tert-butyl 2-(4-(4-((2,6-dioxopiperidin-3-yl)amino)phenyl)piperidin-1-yl)acetate by AnnexinV/FITC and PI staining based flow cytometry analysis (reference value: 1.96%). It is filed as functional.
In experiment [30] the test system is HCT-116. In words: Induction of apoptosis in human HCT-116 cells assessed as necrotic cells at 10 uM measured after 48 hrs in presence of tert-butyl 2-(4-(4-((2,6-dioxopiperidin-3-yl)amino)phenyl)piperidin-1-yl)acetate by AnnexinV/FITC and PI staining based flow cytometry analysis (reference value: […]). It is filed as functional.
For experiment [31], the system named is Jurkat. The experiment is described as follows: Upregulation of Ac-HH3 level in human Jurkat cells incubated for 6 hrs by Western blot analysis. It counts as functional, cell-based. The method in brief: as §1
In experiment [32] the test system is HCT-116. The experiment is described as follows: Upregulation of Ac-HH3 level in human HCT-116 cells incubated for 6 hrs by Western blot analysis. It counts as functional, cell-based. The note with it: dose 0.004-3.3 µM. The method, boiled down:
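HCT116 cells were incubated with graded concentrations for 6 h. Ac-HH3 was detected by Western blot with GAPDH as the loading control, then quantified by densitometry and normalized to DMSO-treated cells. Data are mean ± SEM of two independent experiments, compared against DMSO by one-way ANOVA.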

Experiment [33] has as its system Jurkat. The experiment is described as follows: Effect on Ac-tubulin level in human Jurkat cells at 0.33 to 0.11 uM incubated for 6 hrs by Western blot analysis. It counts as functional, cell-based. As to conditions: dose 0.33-0.11 µM. The method, boiled down: (§2)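 Cells were exposed to the compound for 6 h. Acetylated tubulin was detected by Western blot, with GAPDH as the loading control.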

Experiment [34] relates to HCT-116. The experiment is described as follows: Effect on Ac-tubulin level in human HCT-116 cells at 0.33 to 0.11 uM incubated for 6 hrs by Western blot analysis. It counts as functional, cell-based. The note with it: dose 0.33-0.11 µM. The method, boiled down:
as §2

Experiment [35] has as its system THP-1. In words: Upregulation of Ac-HH3 level in human THP-1 cells at 1.1 to 3.3 uM measured after 24 hrs by Western blot analysis. It counts as functional, cell-based. The note with it: dose 1.1-3.3 µM. The method in brief:
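THP-1 cells were exposed to the compound at the indicated concentrations for 24 h, then immunoblotted for Ac-HH3, Ac-SMC3, Ac-tubulin and HDAC8 with GAPDH as loading control. Band intensities were quantified and normalized to the DMSO-treated group. Data are mean ± SEM of two independent experiments, analysed by one-way ANOVA against DMSO.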

Experiment [36] concerns Jurkat. In words: Upregulation of Ac-HH3 level in human Jurkat cells at 0.4 to […] uM incubated for 24 hrs by Western blot analysis. It is filed as functional, cell-based. As to conditions: dose 0.4-33.3 µM.
Experiment [37] relates to Jurkat. In words: Upregulation of Ac-HH4 level in human Jurkat cells at 0.4 to […] uM incubated for 24 hrs by Western blot analysis. It is filed as functional, cell-based. The note with it: dose 0.4-33.3 µM.
Experiment [38] concerns Jurkat. In words: Upregulation of Ac-HH3 level in human Jurkat cells at 3.7 to […] uM incubated for 6 hrs by Western blot analysis. It counts as functional, cell-based. As to conditions: dose 3.7-33.3 µM.

Chain of Protein cereblon/Histone deacetylase 8 (Homo sapiens) (Q96SW2 whole entry, looked up): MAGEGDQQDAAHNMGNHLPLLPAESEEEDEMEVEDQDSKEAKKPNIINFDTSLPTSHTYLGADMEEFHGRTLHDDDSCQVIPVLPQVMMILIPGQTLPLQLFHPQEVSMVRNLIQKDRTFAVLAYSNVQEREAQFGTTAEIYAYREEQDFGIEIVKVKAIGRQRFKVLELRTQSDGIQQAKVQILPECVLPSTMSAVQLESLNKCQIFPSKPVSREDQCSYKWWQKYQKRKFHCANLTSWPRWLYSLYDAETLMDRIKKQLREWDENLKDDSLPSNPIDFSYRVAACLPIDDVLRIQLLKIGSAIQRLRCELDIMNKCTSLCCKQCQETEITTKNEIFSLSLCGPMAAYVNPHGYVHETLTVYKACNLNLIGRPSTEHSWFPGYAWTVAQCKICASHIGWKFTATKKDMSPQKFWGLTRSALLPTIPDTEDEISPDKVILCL
Chain of Protein cereblon/Histone deacetylase 8 (Homo sapiens) (Q9BY41 whole entry, looked up): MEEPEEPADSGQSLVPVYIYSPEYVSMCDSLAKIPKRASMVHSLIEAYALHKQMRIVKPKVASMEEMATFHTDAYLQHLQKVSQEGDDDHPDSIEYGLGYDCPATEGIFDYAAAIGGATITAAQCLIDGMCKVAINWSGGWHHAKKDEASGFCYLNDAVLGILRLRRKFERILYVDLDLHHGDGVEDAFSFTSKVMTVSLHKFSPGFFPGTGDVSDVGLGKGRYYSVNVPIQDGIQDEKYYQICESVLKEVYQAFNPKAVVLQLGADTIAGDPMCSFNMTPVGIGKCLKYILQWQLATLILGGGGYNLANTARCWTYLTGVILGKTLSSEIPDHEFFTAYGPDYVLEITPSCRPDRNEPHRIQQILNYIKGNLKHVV

As for `Nc1ccccc1NC(=O)c1ccc(CNC(=O)OCc2cccnc2)cc1` [ENTINOSTAT], the IC50 in [1] is 2.3 µM.
Consider `O=C(CCCCCCC(=O)Nc1ccccc1)NO`, for which the outcome in [2] was inactive. In addition, the result in experiment [3], in experiment [4], in experiment [5], in [6], in experiment [7] and in [8] was Active. In addition, in experiment [9], the result was Active.
`CC(C)(C)OC(=O)CN1CCC(c2ccc(NC3CCC(=O)NC3=O)cc2)CC1` (centres undefined): the IC50 in experiment [10], in [11], in [12] and in experiment [13] was over 33.3 µM in each case. In addition, the outcome in [14] and in experiment [15] was inactive. The viability at 10 µM in [16] is 73.2%. In addition, the values for the Activity in experiment [17], in experiment [18] and in experiment [19] were 19.6%, 3.87% and 3.33%, respectively.
Consider `CCCCCCNNC(=O)c1ccc(CNC(C)=O)cc1`, for which the result in experiment [2], in [22], in [23], in experiment [24], in [25] and in experiment [26] was inactive. Further, the outcome in experiment [20] and in [21] was Active. The viability at 10 µM in [27] is 73.2%. Also, the values for the Activity in experiment [28], in experiment [29] and in [30] were 19.6%, 3.87% and 3.33%, respectively.
In the case of `CCCCCCNNC(=O)c1ccc(CNC(=O)CN2CCC(c3ccc(NC(C)=O)cc3)CC2)cc1`, the Activity entry in [31] and in experiment [32] was “Dose-Dependent Effect” each time. In addition, the result in experiment [33] and in experiment [34] was inactive. In experiment [35], the outcome was Active.
Regarding `COc1ccc(Cn2ccc3ccc(C(=O)NO)cc32)cc1`, the result in experiment [36] and in [37] was inactive.
With `CCCCCCN(NC(=O)c1ccc(CNC(=O)CN2CCC(c3ccc(NC4CCC(=O)NC4=O)cc3)CC2)cc1)C(=O)OC(C)(C)C` (centres undefined), the outcome in experiment [38] was inactive.
